Consider one compound from ChEMBL document CHEMBL5550111, “Design, synthesis and biological evaluation of aryloxy thiophosphoramidate triesters of anticancer nucleoside analogues” (Bioorg Med Chem, 2024).

The subject of data set [1] is OVCAR-3. As to the kind of experiment: Cytotoxicity against human OVCAR-3 cells assessed as inhibition of cell viability incubated for 72 hrs by MTS assay. The conditions noted are these: OVCAR-3, 72 h. The format is functional, cell-based. The essentials:
(§1)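 Cells seeded at 0.5 to 100 × 10^3 per well the day before treatment, then exposed for 72 h to 9 serial concentrations (3.16-fold dilutions, top 198 μM), in duplicate. MTS added for a final 4 h at 37 °C and absorbance read. IC50 is the concentration giving 50% loss of viability. MI% is the maximum inhibition over the tested range.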
Background: Tetrazolium dyes change colour on reduction, which living cells bring about.

Data set [2] has as its system NCI-H1975. The data set is described as follows: Cytotoxicity against human NCI-H1975 cells assessed as maximum inhibition of cell viability upto 198 uM incubated for 72 hrs by MTS assay relative to control. Conditions: up to 198 µM. The data set is classed as functional. A digest of the protocol:
(§2)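 Cells seeded at 0.5 to 100 × 10^3 per well the day before drug addition, then exposed to compound for 72 h. MTS added afterwards, with a further 4 h at 37 °C, and absorbance read. Tested in duplicate at 9 serial 3.16-fold dilutions, top concentration 198 μM. MI% is the maximum inhibition of viability across the tested range.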

The test system of data set [3] is HepG2. The data set is described as follows: Cytotoxicity against human HepG2 cells assessed as inhibition of cell viability incubated for 72 hrs by MTS assay. The data set is classed as functional, cell-based. Conditions: HepG2, 72 h. A digest of the protocol: as §1
In data set [4] the test system is RT112/84. The data set is described as follows: Cytotoxicity against human RT112/84 cells assessed as inhibition of cell viability incubated for 72 hrs by MTS assay. The data set is classed as functional, cell-based. Conditions: RT112/84, 72 h. The essentials:
as §1

Data set [5] concerns SK-MES-1. The data set is described as follows: Cytotoxicity against human SK-MES-1 cells assessed as inhibition of cell viability incubated for 72 hrs by MTS assay. The conditions noted are these: SK-MES-1, 72 h. The format is functional, cell-based. The essentials: as §1
Data set [6] relates to RT112/84. The data set is described as follows: Cytotoxicity against human RT112/84 cells assessed as maximum inhibition of cell viability upto 198 uM incubated for 72 hrs by MTS assay relative to control. The format is functional. Conditions: up to 198 µM. The essentials:
as §2

Data set [7] concerns SK-MES-1. As to the kind of experiment: Cytotoxicity against human SK-MES-1 cells assessed as maximum inhibition of cell viability upto 198 uM incubated for 72 hrs by MTS assay relative to control. The data set is classed as functional. The conditions noted are these: up to 198 µM. A digest of the protocol: as §2
The subject of data set [8] is MIA PaCa-2. The data set is described as follows: Cytotoxicity against human MIA PaCa-2 cells assessed as maximum inhibition of cell viability upto 198 uM incubated for 72 hrs by MTS assay relative to control. The format is functional. The conditions noted are these: up to 198 µM. The essentials:
as §2

Data set [9] deals with OVCAR-3. As to the kind of experiment: Cytotoxicity against human OVCAR-3 cells assessed as maximum inhibition of cell viability upto 198 uM incubated for 72 hrs by MTS assay relative to control. The data set is classed as functional. The conditions noted are these: up to 198 µM. The essentials: as §2
The subject of data set [10] is COLO 205. As to the kind of experiment: Cytotoxicity against human COLO 205 cells assessed as inhibition of cell viability incubated for 72 hrs by MTS assay. The format is functional, cell-based. The conditions noted are these: COLO 205, 72 h. A digest of the protocol: as §1
For data set [11], the system named is HT-29. As to the kind of experiment: Cytotoxicity against human HT-29 cells assessed as inhibition of cell viability incubated for 72 hrs by MTS assay. The data set is classed as functional, cell-based. The conditions noted are these: HT-29, 72 h. A digest of the protocol:
as §1

In data set [12] the test system is HT-29. The data set is described as follows: Cytotoxicity against human HT-29 cells assessed as maximum inhibition of cell viability upto 198 uM incubated for 72 hrs by MTS assay relative to control. The data set is classed as functional. The conditions noted are these: up to 198 µM. The essentials:
as §2

In data set [13] the test system is RPMI-8226. The data set is described as follows: Cytotoxicity against human RPMI-8226 cells assessed as inhibition of cell viability incubated for 72 hrs by MTS assay. The format is functional, cell-based. Conditions: RPMI-8226, 72 h. A digest of the protocol: as §1
For data set [14], the system named is MIA PaCa-2. As to the kind of experiment: Cytotoxicity against human MIA PaCa-2 cells assessed as inhibition of cell viability incubated for 72 hrs by MTS assay. Conditions: MIA PaCa-2, 72 h. The format is functional, cell-based. A digest of the protocol:
as §1

For data set [15], the system named is HepG2. As to the kind of experiment: Cytotoxicity against human HepG2 cells assessed as maximum inhibition of cell viability upto 198 uM incubated for 72 hrs by MTS assay relative to control. Conditions: up to 198 µM. The format is functional. The essentials: as §2
Data set [16] concerns RPMI-8226. As to the kind of experiment: Cytotoxicity against human RPMI-8226 cells assessed as maximum inhibition of cell viability upto 198 uM incubated for 72 hrs by MTS assay relative to control. The data set is classed as functional. The conditions noted are these: up to 198 µM. The essentials: as §2
Data set [17] deals with COLO 205. As to the kind of experiment: Cytotoxicity against human COLO 205 cells assessed as maximum inhibition of cell viability upto 198 uM incubated for 72 hrs by MTS assay relative to control. The format is functional. Conditions: up to 198 µM. A digest of the protocol:
as §2

The nature of data set [18]: Prodrug activation assessed as carboxypeptidase Y (unknown origin) mediated (2S)-2-[[[(2R,3S,5R)-[…]-3-hydroxy-tetrahydrofuran-2-yl]methoxy-hydroxy-phosphoryl]amino]propanoic acid formation from intermediate (2S)-2-[[[(2R,3S,5R)-5-(5-fluoro-2,4-dioxo-pyrimidin-1-yl)-3-hydroxy-tetrahydrofuran-2-yl]methoxy-(1-naphthyloxy)phosphinothioyl]amino]propanoic acid at 5 mg measured for 48 hrs by 31P-NMR assay. Conditions: […]. The essentials:
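Thiophosphoramidate (5 mg, about 0.008 mmol) dissolved in 150 µL acetone-d6, with 300 µL TRIZMA buffer pH 7.6 added. Enzymatic conversion followed by 31P-NMR.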

Data set [19] deals with NCI-H1975. The data set is described as follows: Cytotoxicity against human NCI-H1975 cells assessed as inhibition of cell viability incubated for 72 hrs by MTS assay. The data set is classed as functional, cell-based. Conditions: NCI-H1975, 72 h. A digest of the protocol: as §1

Usually IC50 stands for the concentration that inhibits the measured activity by half. Take `C[C@H](NP(=S)(OC[C@H]1O[C@@H](n2cc(F)c(=O)[nH]c2=O)C[C@@H]1O)Oc1cccc2ccccc12)C(=O)OCc1ccccc1` (some centres undefined): the half-maximal inhibitory concentration (IC50) in the data set with OVCAR-3 [1] came to 21.5 µM; in the data set with HepG2 [3], 25.5 µM; in the data set on RT112/84 [4], 2.49 µM; in the data set on SK-MES-1 [5], 2.49 µM; in the data set on COLO 205 [10], 4 µM; in the data set with HT-29 [11] it was 2.81 µM. Besides, the results for the IC50 in the data set on RPMI-8226 [13], in the data set on MIA PaCa-2 [14] and in the data set on NCI-H1975 [19] were 6.63 µM, 2.69 µM and 100 µM, respectively. For the same compound, the Imax is listed as 100% with NCI-H1975 [2]; 97% with RT112/84 [6]; 97% in the data set on SK-MES-1 [7]; 100% in the data set with MIA PaCa-2 [8]; 100% in the data set with OVCAR-3 [9]; 100% with HT-29 [12]. For the same compound, the Imax in the data set with HepG2 [15], in the data set with RPMI-8226 [16] and in the data set with COLO 205 [17] was 100% throughout. In addition, the Drug metabolism entry in data set [18] is listed as “Metabolite_Detected”.
